The list is not random: actives were taken first. Their share in the collection is about 4%.
E-sel inducer: E-selectin induction in HUVECs, primary screen, imaging, HUVEC, immunofluorescence imaging, single point | hit rate 0.37% among 260,000 | normalized: neutral wells 0, TNF-alpha wells 100 | activation, % at 7.58 µM | AID 686992, 2013 | P16581;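 active = mean E-selectin-positive cell signal at least 10% of the positive control, reached in at least 60% of replicates, without over 20% cell loss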
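Assay system: HUVEC, human umbilical vein endothelial cells / Amount: 3,000 HUVEC/well / Controls: TNF-alpha positive control, DMSO neutral control / Compound dosing: single concentration / Medium: EGM-2 over gelatin coat / Evaluation: percent E-selectin-positive cells / Signal: immunofluorescence imaging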
FGF22 binding-1: binders of human FGF22 protein, primary screen, FGF22 synaptogenesis inhibitor project, biophysical, thermal shift, single point; recombinant FGF22 thermal shift, SYPRO orange fluorescence; percent of sucrose octasulfate shift, DMSO zero; Fibroblast growth factor 22 (Homo sapiens), Q9HCT0; hit rate 1.5% among 340,000; activity (Tm shift, normalised), % at 9.99 µM; AID 651658, 2012;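 active = mean Tm shift, scaled 0 neutral to 100 positive control, at about 1.3% or above, every replicate too, limit read from the data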
FN deposition inh: inhibitors of fibronectin matrix deposition, primary screen, AH1F cells, Alexa488-fibronectin fluorescence, plate reader; hit rate 0.086% among 350,000; AID 743247, 2014; AH1F fibroblasts, overnight; inhibition, % at 12.6 µM;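 active = mean inhibition across replicates of 30% or more, regardless of how many single replicates reach that level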;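 note: positive control wells lacked labelled fibronectin entirely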
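Material: AH1F fibroblasts assembling fluorescent fibronectin matrix; amount: 10000 AH1F cells/well; medium: DMEM, 2% serum; reagent: Alexa488-fibronectin, 24 nM final in well; dosing: single compound dose, delivered by pin transfer; incubation: 1 h adhesion, overnight exposure; detection: fluorescence after three HBSS washes, excitation 485 nm, emission 525 nm; measure: fibronectin deposition inhibition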
rRNA inh HTS: reduced GFP signal of wild-type E. coli, primary screen, bacterial rRNA inhibitor project, GFP/RFP fluorescence, OD600, single point; E. coli WT GFP vs humanized-ribosome RFP mutants, 24 h; stronger effect = lower value; DMSO median 0, no signal -100; GFP signal change (wild-type ribosome), % (test concentration not listed); hit rate 1.6% among 350,000;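 active = significant combined selectivity score with lowered wild-type GFP, culture density cut under 30%, mutant RFP and density less affected; inactive = any of these conditions unmet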
Statin myotox sup: suppressors of statin myotoxicity in C2C12 myotubes, primary screen, cell-based, single point, plate reader. C2C12 myotubes + simvastatin, ATP luminescence, 48 h; scaled: DMSO 0, geranylgeraniol control 100. rescue of ATP level, % at 7.49 µM. hit rate 0.78% among 330,000;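 active = mean ATP rescue above about 67%, or every replicate alone reaching that limit, limit read from the data, passing the limit was not always enough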;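 note: myotubes were challenged with 10 µM simvastatin during compound exposure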
SIRT5 block: SIRT5 desuccinylase inhibitors, primary screen, biochemical, fluorescence imaging, single point, set 5. NAD-dependent protein deacylase sirtuin-5, mitochondrial (Homo sapiens), Q9NXA8. Purified SirT5, succinyl-peptide AMC, trypsin-coupled fluorescence. inhibition, % at 15 µM. hit rate 1.1% among 330,000; in the data active = inhibition above about 15%
FGF22 binding-2: binders of human FGF22 protein, dose response, FGF22 synaptogenesis inhibitor project, biophysical, thermal shift, cherry-pick retest | shares compounds with FGF22 binding-1 | recombinant FGF22 thermal shift, SYPRO orange fluorescence | thermal shift activity, °C (ΔTm) at 38 µM | hit rate 2% among 1,000;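 active = fitted rise in melting shift crosses a set limit at or below the top valid dose tested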
TSA no protein: compound-only thermal shift signal without protein, dose response, artefact control for FGF22 binder project, biochemical, cherry-picked samples, RT-PCR instrument; shares compounds with FGF22 binding-1; compound-only SYPRO orange thermal shift counter-screen, no protein; AC50, µM (top dose mostly 38 µM); hit rate 2% among 1,000;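 active = rising signal whose fitted curve reaches the 0.54 level within the top valid dose, showing a melting point, actives reach about 13 µM in these data; inactive = the rest, including activity in the opposite direction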; note: value is where the raw curve crosses a fixed level and not half-maximal
* = called active by the depositor; i = inactive; · = no result shown; [ ] = dose if it differs, or a comment.

SMILES	E-sel inducer	FGF22 binding-1	FN deposition inh	rRNA inh HTS	Statin myotox sup	SIRT5 block	FGF22 binding-2	TSA no protein
COCC(=O)Nc1ccc2c(c1)OC[C@@H](C)N(C)C[C@H](C)[C@@H](OC)CN(C)C2=O	0.2	30.7*	-9.6	0.6	-6.0	-0.8	0.094	i
O=C1Nc2cc(Cl)c(Cl)cc2N(O)N1c1ccc(Cl)cc1	·	28.0*	·	-10.3	12.7	-2.0	0.099	i
C[C@@H]1CN([C@@H](C)CO)C(=O)Cc2cc(NC(=O)c3ccncc3)ccc2O[C@@H]1CN(C)C(=O)Nc1ccc2c(c1)OCO2	·	-0.2	·	-1.4	-21.1	-1.6	·	·
C[C@H]1CN([C@@H](C)CO)C(=O)c2cc(NC(=O)Cc3ccccc3)ccc2O[C@H]1CN(C)Cc1ccc2c(c1)OCO2	-0.1	3.0*	-0.6	2.0	0.7	2.3	0.231	i
CCCn1c(CCC(=O)O)nc2cc(S(=O)(=O)N3CCCC3)ccc21	·	29.8*	3.0	3.1	·	-0.8	0.088	i
CC(=O)N1[C@@H](CO)[C@@H](c2ccccc2)C12CN(C(=O)c1ccccn1)C2	0.3	1.4*	·	2.6	·	-4.9	0.119[42 µM]	i
CCN(CCn1cccn1)C(=O)CCc1nnc(Cc2c[nH]c3ccccc23)o1	-0.1	12.3*	-10.6	10.9	·	-4.5	0.234	i
COc1ccc(CNC(=O)COc2ccc(OC)cc2)cc1	0.1	0.0	6.9	5.0	25.0	-0.6	·	·
CCOC(=O)C1CCN(C(=O)CNC(=O)c2nn(-c3ccc(OC)cc3OC)c(=O)c3ccccc23)CC1	-0.2	1.6*	-4.3	0.0	-4.4	-3.5	0.054	i
CN(NC1OC(=O)c2ccccc21)c1ncc(C(F)(F)F)cc1Cl (stereo not given)	0.6	28.0*	6.2	7.5	-0.9	-3.8	0.003	i
COCC#Cc1cnc2c(c1)C(=O)N([C@H](C)CO)C[C@H](C)[C@H](CN(C)C(=O)c1cnccn1)O2	·	3.2*	·	3.1	-17.0	5.3	0.075	i
COc1cc2oc(-c3ccc(O)cc3)cc(=O)c2c(O)c1OC	·	10.1*	·	·	-6.5	·	-0.085	i
COc1ccc(CNCC(O)(c2ccccc2)c2ccccc2)cc1	0.0	-0.1	7.5	9.3	-7.8	1.2	·	·
COc1ccccc1CNC(=O)C[C@@H]1C=C[C@@H](NC(C)=O)[C@H](CO)O1	0.8	-0.3	14.0	-0.9	-2.9	-1.7	·	·
COc1ccc2c3c([nH]c2c1)[C@H](CO)NCC31CCN(C(=O)Cc2ccccc2)CC1	0.0	0.0	·	2.2	·	·	·	·
C[C@H](CO)N1C[C@H](C)[C@H](CN(C)S(C)(=O)=O)Oc2ccc(NC(=O)CCCCCC(=O)Nc3ccccc3N)cc2CC1=O	-5.3	-0.2	·	7.9	4.1	·	·	·
COc1ccc(-c2nc3ccccc3nc2-c2ccc(OC)c(OC)c2)cc1OC	·	0.3	-1.1	-12.9	20.9	2.6	·	·
O=C(Nc1ccc(F)cc1)c1nc(S(=O)(=O)Cc2ccccc2)ncc1Cl	-0.7	0.2	-0.8	1.4	0.1	1.5	·	·
C[C@@H]1CN([C@H](C)CO)C(=O)c2cc(NS(C)(=O)=O)ccc2O[C@H]1CN(C)S(=O)(=O)c1ccc(F)cc1	14.9	-0.1	·	-2.3	-36.0	2.4	·	·
O=C(C[C@@H]1CC[C@H]2[C@@H](COC[C@H](O)CN2C(=O)c2cccnc2)O1)NCc1ccc(-c2ccccc2)cc1	0.6	0.0	-6.1	0.1	-6.5	1.4	·	·
